Data set [1] has as its system Mus musculus. The data set is described as follows: Biodistribution was studied by injecting intravenously into C57B1/6 mice bearing subcutaneously transplanted B16 liver after 6 hr. Format: ADME, organism-based. The note with it: in vivo, iv.
Data set [2] has as its system B16. The data set can be described thus: Binding of radioiodinated compound in B16 cells as a function of specific activity for blood at 1 hr after injecting at 1.5*10e-3 (uMol/mouse). The class given is functional. The method in brief: (§1)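 C57Bl/6 mice carried subcutaneous B16 melanoma. Melanoma and blood radioactivity were measured by γ-counting at 1 or 6 h and expressed as % ID/g (mean, n = 3).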

Data set [3] can be described thus: The lipophilicity was measured in an octanol/water system at pH 7.4. Format: physicochemical. The method in brief: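 HPLC-purified no-carrier-added radioiodinated benzamide was added to 0.067 M phosphate buffer at pH 7.4 with an equal volume of 1-octanol. The mixture was vortexed to equilibrium, centrifuged and the phases separated. Each phase was γ-counted, with log P = log(cpm octanol/cpm buffer).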

Data set [4] deals with Mus musculus. The data set can be described thus: Biodistribution was studied by injecting intravenously into C57B1/6 mice bearing subcutaneously transplanted B16 melanoma after 1 hr. The class given is ADME, organism-based. The settings on record: in vivo, iv.
Data set [5] can be described thus: Selectivity parameter calculated as the mean of 8 melanoma / non target tissue ratio at 1 hr postinjection. The class given is functional. The method, boiled down:
(§2)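 Tissue radioactivity was γ-counted as % ID/g. Selectivity (M/NTT) is the mean of the 8 melanoma/nontarget tissue ratios: blood, heart, lung, spleen, liver, kidney, muscle and brain. n = 3.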

Data set [6] relates to Mus musculus. The data set is described as follows: Biodistribution was studied by injecting intravenously into C57B1/6 mice bearing subcutaneously transplanted B16 kidney after 6 hr. Format: ADME, organism-based. The note with it: in vivo, iv.
Data set [7] deals with B16. The data set can be described thus: Binding of radioiodinated compound in B16 cells as a function of specific activity for melanoma after 1 hr injecting at 1.8*10e-6 (uMol/mouse). The class given is functional. The method, boiled down: as §1
The subject of data set [8] is B16. The data set can be described thus: Binding of radioiodinated compound in B16 cells as a function of specific activity for blood at 1 hr after injecting at 1.8*10e-6 (uMol/mouse). The class given is functional. The method, boiled down:
as §1

In data set [9] the test system is Mus musculus. The data set can be described thus: Biodistribution was studied by injecting intravenously into C57B1/6 mice bearing subcutaneously transplanted B16 liver after 1 hr. The class given is ADME, organism-based. The settings on record: in vivo, iv.
Data set [10] has as its system Mus musculus. The data set can be described thus: (§3) Amount of urinary radioactivity collected within 4 hr after iv injection into C57B1/6 mice was analyzed by RP-HPLC. Format: ADME, organism-based, Urine. The settings on record: in vivo.
The subject of data set [11] is B16. The data set can be described thus: Binding of radioiodinated compound in B16 cells as a function of specific activity for melanoma at 1 hr after injecting at 1.5*10e-3 (uMol/mouse). The class given is functional. The method, boiled down: as §1
The test system of data set [12] is Mus musculus. The data set is described as follows: Biodistribution was studied by injecting intravenously into C57B1/6 mice bearing subcutaneously transplanted B16 spleen after 1 hr. The note with it: in vivo, iv. The class given is ADME, organism-based.
Data set [13] deals with Mus musculus. The data set is described as follows: Biodistribution was studied by injecting intravenously into C57B1/6 mice bearing subcutaneously transplanted B16 kidney after 1 hr. Format: ADME, organism-based. The settings on record: in vivo, iv.
Data set [14] has as its system B16. The data set is described as follows: Binding of radioiodinated compound in B16 cells as a function of specific activity for blood at 1 hr after injecting at 1.5(umol/mouse). Format: functional. The method, boiled down: as §1
Data set [15] has as its system Mus musculus. The data set is described as follows: Biodistribution was studied by injecting intravenously into C57B1/6 mice bearing subcutaneously transplanted B16 heart after 1 hr. The class given is ADME, organism-based. The settings on record: in vivo, iv.
Data set [16] concerns Mus musculus. The data set can be described thus: Biodistribution was studied by injecting intravenously into C57B1/6 mice bearing subcutaneously transplanted B16 melanoma after 6 hr. The class given is ADME, organism-based. The note with it: in vivo, iv.
Data set [17] relates to Mus musculus. The data set can be described thus: Biodistribution was studied by injecting intravenously into C57B1/6 mice bearing subcutaneously transplanted B16 brain after 6 hr. The class given is ADME, organism-based. The note with it: in vivo, iv.
Data set [18] concerns Mus musculus. The data set is described as follows: Biodistribution was studied by injecting intravenously into C57B1/6 mice bearing subcutaneously transplanted B16 blood after 1 hr. The class given is ADME, organism-based. The settings on record: in vivo, iv.
In data set [19] the test system is Mus musculus. The data set is described as follows: Biodistribution was studied by injecting intravenously into C57B1/6 mice bearing subcutaneously transplanted B16 […] after 6 hr. The note with it: in vivo, iv. Format: ADME, organism-based.
Data set [20] has as its system Mus musculus. The data set is described as follows: Biodistribution was studied by injecting intravenously into C57B1/6 mice bearing subcutaneously transplanted B16 heart after 6 hr. Format: ADME, organism-based. The note with it: in vivo, iv.
Data set [21] has as its system Mus musculus. The data set is described as follows: Biodistribution was studied by injecting intravenously into C57B1/6 mice bearing subcutaneously transplanted B16 muscle after 1 hr. Format: ADME, organism-based, Muscle tissue. The note with it: in vivo, iv.
The subject of data set [22] is B16. The data set is described as follows: Binding of radioiodinated compound in B16 cells as a function of specific activity for melanoma at 1 hr after injecting at 1.5(umol/mouse). The class given is functional. The method, boiled down: as §1
In data set [23] the test system is Mus musculus. The data set can be described thus: Biodistribution was studied by injecting intravenously into C57B1/6 mice bearing subcutaneously transplanted B16 lung after 6 hr. The class given is ADME, organism-based. The note with it: in vivo, iv.
The subject of data set [24] is Mus musculus. The data set is described as follows: Biodistribution was studied by injecting intravenously into C57B1/6 mice bearing subcutaneously transplanted B16 blood after 6 hr. The class given is ADME, organism-based. The note with it: in vivo, iv.
In data set [25] the test system is Mus musculus. The data set is described as follows: Biodistribution was studied by injecting intravenously into C57B1/6 mice bearing subcutaneously transplanted B16 muscle after 6 hr. The note with it: in vivo, iv. Format: ADME, organism-based, Muscle tissue.
Data set [26] concerns Mus musculus. The data set is described as follows: Biodistribution was studied by injecting intravenously into C57B1/6 mice bearing subcutaneously transplanted B16 lung after 1 hr. Format: ADME, organism-based. The settings on record: in vivo, iv.
The test system of data set [27] is B16. The data set is described as follows: Binding of radioiodinated compound in B16 cells as a function of specific activity for melanoma at 6 hr after injecting at 1.5(umol/mouse). The class given is functional. The method, boiled down: as §1
The nature of data set [28]: Selectivity parameter calculated as the mean of 8 melanoma / non target tissue ratio at 6 hr postinjection. The class given is functional. The method, boiled down: as §2
Data set [29] has as its system B16. The data set can be described thus: Binding of radioiodinated compound in B16 cells as a function of specific activity for blood at 6 hr after injecting at 1.5(umol/mouse). The class given is functional. The method in brief: as §1
Data set [30] relates to B16. The data set is described as follows: Binding of radioiodinated compound in B16 cells as a function of specific activity for blood at 6 hr after injecting at 1.5*10e-3 (uMol/mouse). The class given is functional. The method in brief: as §1
Data set [31] concerns B16. The data set can be described thus: Binding of radioiodinated compound in B16 cells as a function of specific activity for blood at 6 hr after injecting at 1.8*10e-6 (uMol/mouse). Format: functional. The method in brief:
as §1

The test system of data set [32] is B16. The data set can be described thus: Binding of radioiodinated compound in B16 cells as a function of specific activity for melanoma at 6 hr after injecting at 1.5*10e-3 (uMol/mouse). Format: functional. The method, boiled down:
as §1

Data set [33] concerns Mus musculus. The data set can be described thus: Biodistribution was studied by injecting intravenously into C57B1/6 mice bearing subcutaneously transplanted B16 brain after 1 hr. The class given is ADME, organism-based. The note with it: in vivo, iv.
Data set [34] has as its system B16. The data set is described as follows: Binding of radioiodinated compound in B16 cells as a function of specific activity for melanoma at 6 hr after injecting at 1.8*10e-6 (uMol/mouse). The class given is functional. The method in brief:
as §1

The test system of data set [35] is Mus musculus. The description is as §3. Format: functional, Urine.

Usually logD stands for lipophilicity at a set pH, counting ionised and neutral species. Lower therefore signals lower lipophilicity.

For the compound `CCN(CC)CCNC(=O)c1ccc(OC)c(I)c1`, the ID/g turned out to be 0.29% with Mus musculus [1]; 1.03% in the data set on B16 [2]; 6.5% in the data set on Mus musculus [4]; 0.17% with Mus musculus [6]; 6.5% in the data set on B16 [7]; 0.2% in the data set with B16 [8]. Also, the ID/g was 2.62% in the data set with Mus musculus [9]; 4.86% in the data set on B16 [11]; 0.39% with Mus musculus [12]; 0.93% with Mus musculus [13]; 0.78% in the data set on B16 [14]; 0.25% in the data set on Mus musculus [15]. Further, the ID/g in the data set on Mus musculus [16] stood at 4.14%; in the data set with Mus musculus [17], 0.01%; with Mus musculus [18], 0.2%; with Mus musculus [19] it was 0.05%; in the data set on Mus musculus [20], 0.05%; in the data set on Mus musculus [21] it was 0.19%. Further, the ID/g is 5.41% with B16 [22]; 0.09% in the data set with Mus musculus [23]; 0.04% with Mus musculus [24]; 0.03% in the data set with Mus musculus [25]; 0.69% with Mus musculus [26]; 3.72% in the data set with B16 [27]. The ID/g with B16 [29] worked out at 0.29%; in the data set on B16 [30] it was 0.24%; in the data set on B16 [31], 0.04%; with B16 [32], 5.27%; in the data set with Mus musculus [33], 0.1%; in the data set on B16 [34], 4.14%. In data set [3], this compound gave a logD of 1.13. The Ratio in data set [5] was 24; in data set [28], 129. Besides, the ID in the data set with Mus musculus [10] came out at 82%.

Regarding `CCN(CC)CCNC(=O)c1ccc(I)cc1`, the ID/g in the data set with B16 [2] worked out at 1.06%; in the data set with B16 [7] it was 5.67%; in the data set on B16 [8] it was 0.65%; with B16 [11], 10%; in the data set on B16 [14] it was 1.04%; in the data set on B16 [22], 11.6%. For the same compound, the ID/g was 14.6% in the data set on B16 [27]; 0.1% in the data set on B16 [29]; 0.15% in the data set with B16 [30]; 0.17% in the data set with B16 [31]; 15.5% with B16 [32]; 9.32% with B16 [34]. Besides, the ID with Mus musculus [35] is on record as 66%.
